According to ChEMBL document CHEMBL4130563, “Structure-Based Design and Synthesis of New Estrane-Pyridine Derivatives as Cytochrome P450 (CYP) 1B1 Inhibitors” (ACS Med Chem Lett, 2017):

Assays:
CYP1B1 [1] = target: T1, CYP1B1 (Homo sapiens, UniProt Q16678); assay: Inhibition of recombinant human CYP1B1 expressed in supersomes coexpressing P450 reductase at 0.3 uM using 7-ethyl-O-resorufin as substrate after 45 mins in presence of NADPH by fluorescence assay relative to control; conditions: probe 7-ethyl-O-resorufin
T1 sequence (Q16678 whole entry): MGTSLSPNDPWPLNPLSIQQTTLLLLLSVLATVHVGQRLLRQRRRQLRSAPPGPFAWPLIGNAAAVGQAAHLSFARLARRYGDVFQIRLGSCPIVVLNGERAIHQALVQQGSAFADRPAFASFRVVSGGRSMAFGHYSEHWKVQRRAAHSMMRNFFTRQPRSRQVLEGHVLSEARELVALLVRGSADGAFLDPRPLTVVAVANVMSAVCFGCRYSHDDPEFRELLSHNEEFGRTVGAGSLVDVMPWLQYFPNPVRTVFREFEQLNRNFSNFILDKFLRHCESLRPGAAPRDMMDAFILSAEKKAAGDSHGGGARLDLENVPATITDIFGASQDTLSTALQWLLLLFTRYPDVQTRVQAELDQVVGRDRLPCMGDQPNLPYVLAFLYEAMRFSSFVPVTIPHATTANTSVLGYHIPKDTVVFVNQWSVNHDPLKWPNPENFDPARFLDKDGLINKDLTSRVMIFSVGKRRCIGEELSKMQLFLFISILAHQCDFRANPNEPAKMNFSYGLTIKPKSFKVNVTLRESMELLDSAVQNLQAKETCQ

Cytochrome P450 1B1 = target: T2, Cytochrome P450 1B1 (Homo sapiens, UniProt Q16678); assay: Inhibition of recombinant human CYP1B1 expressed in supersomes coexpressing P450 reductase using 7-ethyl-O-resorufin as substrate after 45 mins in presence of NADPH by fluorescence assay
T2 sequence (Q16678 whole entry): T1 sequence (Q16678 whole entry)

CYP1B1 [2] = target: T1, CYP1B1; assay: Potency index, ratio of alpha-naphthoflavone IC50 to compound IC50 for inhibition of recombinant human CYP1B1 expressed in supersomes coexpressing P450 reductase; conditions: read-out: Ratio IC50
Method in brief: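 EROD assay on recombinant human CYP1B1 with NADPH as cofactor. Resorufin ethyl ether is the substrate, and conversion to resorufin is read by fluorescence.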

[3] = Drug uptake in rat plasma at 2 mg/kg, sc administered as single dose measured at 2 hrs post dose by LC-MS analysis; type: ADME, organism-based
Method in brief: (§1)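 Rats given one subcutaneous injection of the 17β-alcohol parent at 2.0 mg/kg (0.66 mg in PG:DMSO 92:8). Plasma levels of the parent and of its 17-keto metabolite were followed over time. AUC (ng.h/mL) was calculated for each species and for the two combined.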

[4] = AUC (0 to 24 hrs) in rat plasma at 2 mg/kg, sc administered as single dose measured at 2 hrs post dose by LC-MS analysis; type: ADME, organism-based; parameters: time < 24 hr, dose 2 mg/kg, route subcutaneous; method in brief: as §1
[5] = Drug metabolism in rat plasma assessed as 2-(3-pyridinyl)-3-hydroxy-estra-1,3,5(10)-trien-17-one formation at 2 mg/kg, sc administered as single dose measured at 2 hrs post dose by LC-MS analysis; type: ADME, organism-based; conditions: in vivo; method in brief: as §1
Rattus norvegicus = assay: AUC (0 to 24 hrs) in rat plasma assessed as 2-(3-pyridinyl)-3-hydroxy-estra-1,3,5(10)-trien-17-one level at 2 mg/kg, sc administered as single dose measured at 2 hrs post dose by LC-MS analysis; type: ADME, organism-based; parameters: dose 2 mg/kg, time < 24 hr, route subcutaneous; conditions: in vivo; method in brief: as §1

SMILES	inhibition at 0.75 h, 0.3 µM (CYP1B1 [1]) [%]	further results
C[C@]12CC[C@@H]3c4ccc(O)c(-c5cccnc5)c4CC[C@H]3[C@@H]1CCC2=O	14	
C[C@]12CC[C@@H]3c4cc(-c5ccncc5)c(O)cc4CC[C@H]3[C@@H]1CC[C@@H]2O	87.4	IC50 (Cytochrome P450 1B1): 32 nM; selectivity ratio (CYP1B1 [2]): 2.5
C[C@]12CC[C@@H]3c4cc(-c5ccncc5)c(O)cc4CC[C@H]3[C@@H]1CCC2=O	21.3	IC50 (Cytochrome P450 1B1): 120 nM
C[C@]12CC[C@@H]3c4ccc(S)cc4CC[C@H]3[C@@H]1CCC2=O	13.3	
C[C@]12CC[C@@H]3c4ccc(-c5cccnc5)cc4CC[C@H]3[C@@H]1CC[C@@H]2O	19.6	
C[C@]12CC[C@@H]3c4cc(-c5cccnc5)c(O)cc4CC[C@H]3[C@@H]1CC[C@@H]2O	85.4	concentration at 2 h [3]: 4 ng/mL; AUC(0-t) at 24 h [4]: 12.8 ng·h/mL; IC50 (Cytochrome P450 1B1): 11 nM; Drug metabolism [5]: 7 ng/mL; AUC (Rattus norvegicus): 33.2 ng·h/mL; selectivity ratio (CYP1B1 [2]): 7.5
C[C@]12CC[C@@H]3c4ccc(-c5ccncc5)cc4CC[C@H]3[C@@H]1CCC2=O	6.1	
C[C@]12CC[C@@H]3c4ccc(-c5ccncc5)cc4CC[C@H]3[C@@H]1CC[C@@H]2O	19.5	
C[C@]12CC[C@@H]3c4cc(-c5cccnc5)c(O)cc4CC[C@H]3[C@@H]1CCC2=O	37.8	IC50 (Cytochrome P450 1B1): 63 nM

Continued, in another order:

inhibition at 0.75 h, 0.3 µM (CYP1B1 [1]) [%]	SMILES	further results
12.4	C[C@]12CC[C@@H]3c4ccc(O)cc4CC[C@H]3[C@@H]1CC[C@@H]2O [ESTRADIOL]	
94	O=c1cc(-c2ccccc2)oc2c1ccc1ccccc12 [ALPHA-NAPHTHOFLAVONE]	
20.9	C[C@]12CC[C@@H]3c4ccc(O)c(-c5ccncc5)c4CC[C@H]3[C@@H]1CC[C@@H]2O	
28.9	C[C@]12CC[C@@H]3c4ccc(O)c(-c5cccnc5)c4CC[C@H]3[C@@H]1CC[C@@H]2O	
28.2	C[C@]12CC[C@@H]3c4ccc(-c5cccnc5)cc4CC[C@H]3[C@@H]1CCC2=O	
16.9	C[C@]12CC[C@@H]3c4ccc(O)c(-c5ccncc5)c4CC[C@H]3[C@@H]1CCC2=O	
